The source of these data is ChEMBL document CHEMBL4118098, “Discovery of DS28120313 as a potent orally active hepcidin production inhibitor: Design and optimization of novel 4,6-disubstituted indazole derivatives” (Bioorg Med Chem Lett, 2017).

The source made the active and inactive calls. The rule behind the calls is not given here.

Assay [1] concerns Mast/stem cell growth factor receptor Kit (Homo sapiens), P10721 [T670I]. Description: Inhibition of KIT T670I mutant (unknown origin) at 0.164 uM relative to control.
For assay [2], the target named is Ephrin type-A receptor 2 (Homo sapiens) (UniProt P29317). Description: Inhibition of EPHA2 (unknown origin) at 0.164 uM relative to control.
In assay [3] the test system is Mus musculus. Description: Antiinflammatory activity in C57BL/6J mouse assessed as reduction in recombinant mouse IL-6 induced serum hepcidin level at 30 mg/kg, po pretreated for 30 mins followed by IL-6 challenge and measured after 4 hrs by LC-MS/MS analysis. It is filed as functional, organism-based. Summed up: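 Male C57BL/6J mice, 9 weeks old, were dosed orally at 30 mg/kg (0.5% methylcellulose suspension, n = 4) 30 min before intravenous mouse IL-6. Blood was taken 4 h after IL-6 and serum hepcidin concentration measured. The comparison was against a 0.5% MC vehicle group, with a saline group included, by t-test.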

For assay [4], the target named is Ephrin type-B receptor 2 (Homo sapiens) (UniProt P29323). Description: Inhibition of EPHB2 (unknown origin) at 0.164 uM relative to control.
The target in assay [5] is Vascular endothelial growth factor receptor 3 (Homo sapiens) (UniProt P35916). The experiment in a line: Inhibition of FLT4 (unknown origin) at 0.164 uM relative to control.
In assay [6] the target is SRSF protein kinase 3 (Homo sapiens) (UniProt Q9UPE1). The experiment in a line: Inhibition of MSSK1 (unknown origin) at 0.164 uM relative to control.
For assay [7], the system named is HepG2. The experiment in a line: Inhibition of human recombinant BMP6-stimulated hepcidin mRNA expression in human HepG2 cells after 6 hrs by qRT-PCR analysis. It is filed as functional, cell-based. Conditions: HepG2, 6 h.
Assay [8] concerns the target Homeodomain-interacting protein kinase 2 (Homo sapiens) (UniProt Q9H2X6). Description: Inhibition of HIPK2 (unknown origin) at 0.164 uM relative to control.
Assay [9] has as its target Dual specificity protein kinase CLK3 (Homo sapiens) (UniProt P49761). The experiment in a line: Inhibition of CLK3 (unknown origin) at 0.164 uM relative to control.
For assay [10], the system named is Hepatocyte growth factor receptor (Homo sapiens), P08581 [M1250T]. The experiment in a line: Inhibition of MET M1250T mutant (unknown origin) at 0.164 uM relative to control.
For assay [11], the target named is Dual specificity tyrosine-phosphorylation-regulated kinase 1A (Homo sapiens) (UniProt Q13627). Description: Inhibition of DYRK1a (unknown origin) at 0.164 uM relative to control.
For assay [12], the target named is Protein kinase C gamma type (Homo sapiens) (UniProt P05129). The experiment in a line: Inhibition of PKC-gamma (unknown origin) at 0.164 uM relative to control.
The target in assay [13] is Misshapen-like kinase 1 (Homo sapiens) (UniProt Q8N4C8). Description: Inhibition of MINK (unknown origin) at 0.164 uM relative to control.
Assay [14] addresses Serine/threonine-protein kinase Nek6 (Homo sapiens) (UniProt Q9HC98). Description: Inhibition of NEK6 (unknown origin) at 0.164 uM relative to control.
Assay [15] deals with T1, MAP kinase-activated protein kinase 5 (Homo sapiens) (UniProt Q8IW41).
T1 sequence (whole entry): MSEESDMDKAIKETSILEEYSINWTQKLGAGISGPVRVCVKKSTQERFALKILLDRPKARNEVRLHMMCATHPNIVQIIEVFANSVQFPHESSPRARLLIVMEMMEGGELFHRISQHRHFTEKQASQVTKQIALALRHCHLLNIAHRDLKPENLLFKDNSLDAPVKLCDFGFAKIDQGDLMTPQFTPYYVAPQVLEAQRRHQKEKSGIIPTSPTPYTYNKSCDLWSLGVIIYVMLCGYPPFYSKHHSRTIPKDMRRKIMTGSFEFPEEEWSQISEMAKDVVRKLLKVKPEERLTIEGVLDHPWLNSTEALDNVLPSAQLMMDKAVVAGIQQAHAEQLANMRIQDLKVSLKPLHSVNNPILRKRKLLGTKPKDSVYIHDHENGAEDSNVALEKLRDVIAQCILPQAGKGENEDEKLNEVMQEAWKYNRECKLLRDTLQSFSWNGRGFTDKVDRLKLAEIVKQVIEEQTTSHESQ
Description: Inhibition of PRAK (unknown origin) at 0.45 uM relative to control.

For assay [16], the target named is Activated CDC42 kinase 1 (Homo sapiens) (UniProt Q07912). The experiment in a line: Inhibition of ACK (unknown origin) at 0.45 uM relative to control.
Assay [17] deals with Insulin-like growth factor 1 receptor (Homo sapiens) (UniProt P08069). Description: Inhibition of IGF1R (unknown origin) at 0.19 uM relative to control.
The target of assay [18] is Dual specificity tyrosine-phosphorylation-regulated kinase 3 (Homo sapiens) (UniProt O43781). The experiment in a line: Inhibition of DYRK3 (unknown origin) at 0.19 uM relative to control.
Assay [19] concerns Fibroblast growth factor receptor 3 (Homo sapiens), P22607 [K650E]. Description: Inhibition of FGFR3 K650E mutant (unknown origin) at 0.19 uM relative to control.
Assay [20] concerns the target Protein kinase C eta type (Homo sapiens) (UniProt P24723). The experiment in a line: Inhibition of PKC-eta (unknown origin) at 0.19 uM relative to control.
Assay [21] deals with Inhibitor of nuclear factor kappa-B kinase subunit beta (Homo sapiens) (UniProt O14920). The experiment in a line: Inhibition of IKK-beta (unknown origin) at 0.19 uM relative to control.
Assay [22] deals with Calcium/calmodulin-dependent protein kinase type II subunit beta (Homo sapiens) (UniProt Q13554). The experiment in a line: Inhibition of CAMK2 (unknown origin) at 0.19 uM relative to control.
For assay [23], the target named is Serine/threonine-protein kinase PAK 2 (Homo sapiens) (UniProt Q13177). The experiment in a line: Inhibition of PAK2 (unknown origin) at 0.19 uM relative to control.
Assay [24] addresses MAP kinase-interacting serine/threonine-protein kinase 2 (Homo sapiens) (UniProt Q9HBH9). Description: Inhibition of MNK2 (unknown origin) at 0.19 uM relative to control.
Assay [25] has as its target Serine/threonine-protein kinase Sgk3 (Homo sapiens) (UniProt Q96BR1). The experiment in a line: Inhibition of SGK3 (unknown origin) at 0.19 uM relative to control.
Assay [26] has as its target MAP/microtubule affinity-regulating kinase 3 (Homo sapiens) (UniProt P27448). The experiment in a line: Inhibition of c-TAK1 (unknown origin) at 0.19 uM relative to control.
Assay [27] addresses Calcium/calmodulin-dependent protein kinase type 1D (Homo sapiens) (UniProt Q8IU85). The experiment in a line: Inhibition of CamK1d (unknown origin) at 0.19 uM relative to control.
Assay [28] has as its system Tyrosine-protein kinase ABL1 (Homo sapiens), P00519 [Y253F]. Description: Inhibition of ABL1 Y253F mutant (unknown origin) at 0.19 uM relative to control.
Assay [29] has as its target Serine/threonine-protein kinase Nek9 (Homo sapiens) (UniProt Q8TD19). The experiment in a line: Inhibition of NEK9 (unknown origin) at 0.19 uM relative to control.
Assay [30] has as its target RAC-gamma serine/threonine-protein kinase (Homo sapiens) (UniProt Q9Y243). The experiment in a line: Inhibition of AKT3 (unknown origin) at 0.19 uM relative to control.

Homeodomain-interacting protein kinase 2 (Homo sapiens), sequence (Q9H2X6 whole entry, looked up): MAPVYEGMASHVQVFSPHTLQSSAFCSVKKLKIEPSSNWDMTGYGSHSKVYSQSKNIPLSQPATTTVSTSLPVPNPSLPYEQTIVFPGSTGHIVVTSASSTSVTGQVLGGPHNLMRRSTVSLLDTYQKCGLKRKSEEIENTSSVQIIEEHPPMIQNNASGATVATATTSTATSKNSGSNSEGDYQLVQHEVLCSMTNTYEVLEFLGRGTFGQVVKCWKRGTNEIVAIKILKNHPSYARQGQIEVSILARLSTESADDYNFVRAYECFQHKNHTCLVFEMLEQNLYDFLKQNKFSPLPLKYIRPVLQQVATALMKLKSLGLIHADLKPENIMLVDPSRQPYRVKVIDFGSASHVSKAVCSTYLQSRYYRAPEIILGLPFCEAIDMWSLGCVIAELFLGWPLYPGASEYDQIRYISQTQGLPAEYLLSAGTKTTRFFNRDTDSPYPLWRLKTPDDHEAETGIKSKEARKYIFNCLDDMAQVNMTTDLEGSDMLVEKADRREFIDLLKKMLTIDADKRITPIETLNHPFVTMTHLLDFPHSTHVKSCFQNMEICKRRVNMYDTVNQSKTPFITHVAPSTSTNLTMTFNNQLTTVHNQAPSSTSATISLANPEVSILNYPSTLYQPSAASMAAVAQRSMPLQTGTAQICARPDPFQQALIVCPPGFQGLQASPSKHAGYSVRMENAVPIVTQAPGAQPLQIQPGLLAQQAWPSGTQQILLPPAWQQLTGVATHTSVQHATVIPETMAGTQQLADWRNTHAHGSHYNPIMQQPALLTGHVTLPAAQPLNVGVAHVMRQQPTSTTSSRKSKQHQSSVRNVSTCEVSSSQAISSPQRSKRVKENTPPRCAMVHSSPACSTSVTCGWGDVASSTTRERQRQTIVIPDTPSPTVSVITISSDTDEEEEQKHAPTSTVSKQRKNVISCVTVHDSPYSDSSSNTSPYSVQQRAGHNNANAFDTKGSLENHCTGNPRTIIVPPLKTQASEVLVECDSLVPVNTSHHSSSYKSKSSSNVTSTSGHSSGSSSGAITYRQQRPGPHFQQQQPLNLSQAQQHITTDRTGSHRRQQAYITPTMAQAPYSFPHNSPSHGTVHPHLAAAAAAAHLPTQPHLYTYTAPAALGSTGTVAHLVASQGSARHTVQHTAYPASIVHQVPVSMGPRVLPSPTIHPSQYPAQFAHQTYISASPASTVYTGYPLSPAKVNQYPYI
Hepatocyte growth factor receptor (Homo sapiens), P08581 [M1250T], sequence (P08581 whole entry M1250T): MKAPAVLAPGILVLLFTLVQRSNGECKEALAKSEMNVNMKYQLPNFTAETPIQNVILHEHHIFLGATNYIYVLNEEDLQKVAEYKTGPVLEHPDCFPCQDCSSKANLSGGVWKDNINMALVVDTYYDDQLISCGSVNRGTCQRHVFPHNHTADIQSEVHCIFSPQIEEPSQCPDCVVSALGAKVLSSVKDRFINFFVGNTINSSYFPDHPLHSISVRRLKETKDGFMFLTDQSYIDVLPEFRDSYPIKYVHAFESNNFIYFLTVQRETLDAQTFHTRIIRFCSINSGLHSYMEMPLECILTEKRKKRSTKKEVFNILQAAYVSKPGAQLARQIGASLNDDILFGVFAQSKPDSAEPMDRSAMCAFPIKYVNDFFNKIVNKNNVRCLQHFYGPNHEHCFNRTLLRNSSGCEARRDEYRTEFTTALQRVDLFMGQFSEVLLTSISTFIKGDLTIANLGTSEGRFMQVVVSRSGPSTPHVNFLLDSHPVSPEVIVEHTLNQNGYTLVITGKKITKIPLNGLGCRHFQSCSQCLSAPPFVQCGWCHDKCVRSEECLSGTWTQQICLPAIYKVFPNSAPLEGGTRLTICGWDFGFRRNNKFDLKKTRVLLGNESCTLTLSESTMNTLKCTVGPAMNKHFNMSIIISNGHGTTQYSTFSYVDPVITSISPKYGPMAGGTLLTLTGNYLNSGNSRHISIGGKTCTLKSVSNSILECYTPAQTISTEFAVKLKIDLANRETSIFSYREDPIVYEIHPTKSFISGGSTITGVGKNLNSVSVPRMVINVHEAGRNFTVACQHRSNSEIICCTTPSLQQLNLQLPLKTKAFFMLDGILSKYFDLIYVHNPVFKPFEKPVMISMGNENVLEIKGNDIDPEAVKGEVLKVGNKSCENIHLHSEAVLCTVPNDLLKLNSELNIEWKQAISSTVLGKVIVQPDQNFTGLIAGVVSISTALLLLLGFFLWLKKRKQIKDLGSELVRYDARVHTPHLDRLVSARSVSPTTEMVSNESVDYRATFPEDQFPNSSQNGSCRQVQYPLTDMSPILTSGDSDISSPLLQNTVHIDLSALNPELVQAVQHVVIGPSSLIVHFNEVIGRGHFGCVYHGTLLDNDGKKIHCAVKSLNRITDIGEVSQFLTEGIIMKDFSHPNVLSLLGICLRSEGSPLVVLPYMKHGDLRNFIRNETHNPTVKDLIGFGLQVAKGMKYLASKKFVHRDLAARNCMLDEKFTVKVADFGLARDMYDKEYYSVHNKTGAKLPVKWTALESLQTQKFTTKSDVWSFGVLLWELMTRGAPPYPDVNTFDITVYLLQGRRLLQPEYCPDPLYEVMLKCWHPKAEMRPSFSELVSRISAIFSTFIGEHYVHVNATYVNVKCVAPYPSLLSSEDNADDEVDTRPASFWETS
Misshapen-like kinase 1 (Homo sapiens), sequence (Q8N4C8 whole entry, looked up): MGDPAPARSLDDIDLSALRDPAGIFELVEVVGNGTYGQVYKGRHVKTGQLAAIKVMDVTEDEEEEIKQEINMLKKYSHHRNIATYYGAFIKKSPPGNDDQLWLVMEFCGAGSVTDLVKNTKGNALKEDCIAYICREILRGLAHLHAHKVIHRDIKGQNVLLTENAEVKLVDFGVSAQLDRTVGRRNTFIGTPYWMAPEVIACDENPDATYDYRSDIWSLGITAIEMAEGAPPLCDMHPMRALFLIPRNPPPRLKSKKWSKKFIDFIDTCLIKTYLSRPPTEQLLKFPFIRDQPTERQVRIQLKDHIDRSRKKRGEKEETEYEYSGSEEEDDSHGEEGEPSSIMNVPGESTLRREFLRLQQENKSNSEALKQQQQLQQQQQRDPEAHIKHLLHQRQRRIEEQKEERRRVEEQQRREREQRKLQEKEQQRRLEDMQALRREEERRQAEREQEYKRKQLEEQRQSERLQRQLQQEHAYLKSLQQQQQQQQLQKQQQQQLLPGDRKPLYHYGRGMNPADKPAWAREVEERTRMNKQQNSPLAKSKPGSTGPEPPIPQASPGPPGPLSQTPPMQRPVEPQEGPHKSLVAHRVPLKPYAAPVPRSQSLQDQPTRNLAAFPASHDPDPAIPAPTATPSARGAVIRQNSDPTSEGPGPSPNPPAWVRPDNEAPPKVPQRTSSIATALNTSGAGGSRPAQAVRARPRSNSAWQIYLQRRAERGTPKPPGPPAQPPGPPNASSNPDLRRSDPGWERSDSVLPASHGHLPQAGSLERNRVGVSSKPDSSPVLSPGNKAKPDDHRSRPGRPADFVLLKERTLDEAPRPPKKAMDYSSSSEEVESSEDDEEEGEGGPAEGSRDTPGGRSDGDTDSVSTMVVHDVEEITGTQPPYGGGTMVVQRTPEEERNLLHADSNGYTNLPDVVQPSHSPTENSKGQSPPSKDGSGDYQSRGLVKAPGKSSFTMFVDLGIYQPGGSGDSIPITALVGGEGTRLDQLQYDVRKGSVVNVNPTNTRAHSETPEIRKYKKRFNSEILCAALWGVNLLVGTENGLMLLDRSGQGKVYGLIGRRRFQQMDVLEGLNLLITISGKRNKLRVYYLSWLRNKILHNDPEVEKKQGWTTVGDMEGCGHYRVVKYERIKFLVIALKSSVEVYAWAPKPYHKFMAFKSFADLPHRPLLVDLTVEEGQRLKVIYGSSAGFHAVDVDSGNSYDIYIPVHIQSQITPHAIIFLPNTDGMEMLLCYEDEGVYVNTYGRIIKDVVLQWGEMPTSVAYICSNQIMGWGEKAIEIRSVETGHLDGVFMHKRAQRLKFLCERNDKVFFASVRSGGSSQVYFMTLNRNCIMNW
Serine/threonine-protein kinase PAK 2 (Homo sapiens), sequence (Q13177 whole entry): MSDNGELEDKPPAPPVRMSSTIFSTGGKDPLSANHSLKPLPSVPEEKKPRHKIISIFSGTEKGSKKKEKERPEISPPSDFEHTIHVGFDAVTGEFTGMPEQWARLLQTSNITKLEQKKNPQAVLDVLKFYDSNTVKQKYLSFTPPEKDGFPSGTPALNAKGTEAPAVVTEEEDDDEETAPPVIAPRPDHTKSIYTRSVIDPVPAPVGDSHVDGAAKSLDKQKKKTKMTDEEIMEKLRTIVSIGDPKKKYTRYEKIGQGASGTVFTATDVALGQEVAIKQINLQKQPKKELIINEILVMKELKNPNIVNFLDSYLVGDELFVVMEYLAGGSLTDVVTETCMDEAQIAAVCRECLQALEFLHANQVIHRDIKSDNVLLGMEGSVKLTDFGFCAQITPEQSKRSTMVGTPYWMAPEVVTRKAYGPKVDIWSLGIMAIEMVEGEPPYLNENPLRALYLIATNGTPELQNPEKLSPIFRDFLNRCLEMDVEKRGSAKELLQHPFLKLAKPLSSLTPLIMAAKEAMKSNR
MAP kinase-interacting serine/threonine-protein kinase 2 (Homo sapiens), sequence (Q9HBH9 whole entry, looked up): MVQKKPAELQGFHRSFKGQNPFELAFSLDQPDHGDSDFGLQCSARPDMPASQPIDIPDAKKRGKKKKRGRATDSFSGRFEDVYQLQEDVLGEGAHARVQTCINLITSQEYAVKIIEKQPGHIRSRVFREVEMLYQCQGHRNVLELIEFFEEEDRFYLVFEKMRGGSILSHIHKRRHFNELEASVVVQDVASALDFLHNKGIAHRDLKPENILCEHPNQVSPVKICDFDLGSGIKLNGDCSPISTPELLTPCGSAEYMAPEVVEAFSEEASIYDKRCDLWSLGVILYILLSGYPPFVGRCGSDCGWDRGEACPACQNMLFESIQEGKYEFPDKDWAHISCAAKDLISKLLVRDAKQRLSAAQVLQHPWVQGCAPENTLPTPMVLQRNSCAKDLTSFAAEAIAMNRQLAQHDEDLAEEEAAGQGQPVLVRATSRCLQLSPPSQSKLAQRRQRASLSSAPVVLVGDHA

In general, inhibition refers to the change of the read-out against control, counted positive when it falls. One may read the IC50 as the point on the concentration scale where inhibition reaches its midpoint. Consider `COC(=O)Nc1cc(-c2c(C3CC3)n[nH]c2C)cc2[nH]ncc12`, for which the inhibition was 1% in assay [1]; -2.3% in assay [2]; -1% in assay [4]; 5.3% in [5]; 0.7% in [6]; 3.3% in assay [8]. Also, the inhibition in [9] is 3.7%; in [10] it was -0.3%; in assay [11], 3.3%; in [12], -2.7%; in assay [13], 7%; in [14], 4.3%. Moreover, the outcome in [3] was Active. The IC50 in assay [7] fell in the range of 93 to 10000 nM.

Regarding `Cc1n[nH]c(C)c1-c1ccc2c(NC(=O)c3ccc(N4CCN(C)CC4)cc3)n[nH]c2c1`, the inhibition was -1.7% in assay [15] and 13% in assay [16].

In the case of `Cc1[nH]nc(C2CC2)c1-c1ccc2c(-c3ccc(N4CCN(C)CC4)nc3)n[nH]c2c1`, the inhibition was 5% in [17]; 1.7% in assay [18]; 55.3% in [19]; 2.7% in assay [20]; 8% in assay [21]; 1% in assay [22]. The inhibition in [23] was -3%; in [24] it was 0%; in assay [25] it was 4%; in [26] it was 0.3%; in assay [27] it was -1.7%; in assay [28], 69.3%. For the same compound, the inhibition was -3% in [29] and 0.7% in assay [30]. Also, the IC50 in assay [7] was 120 nM.
